Assay results published in ChEMBL document CHEMBL3588837, “Development and validation of a novel assay to identify radiosensitizers that target nucleophosmin 1” (Bioorg Med Chem, 2015).
pEC50: −log10 of the molar value. The source made the active and inactive calls. The rule behind the calls is not given here.

Columns and labels:
[1] = tested on: Nucleophosmin (Homo sapiens), P06748 [T199N]; assay: (§1) Inhibition of phosphorylated NPM1 recruitment to chromatic in 6 Gy irradiated human A549 cells assessed as band intensity ratio of protein solubility measured as extraction of pT199NPM1 pretreated 30 mins and measured after 90 mins of irradiation at 25 uM by Western blot analysis in presence of high NP-40 lysis buffer relative to DMSO control; type: cell-based
Procedure, shortened: (§2)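 A549 cells at 70–80% confluency were exposed to compound for 30 min, given 6 Gy from a Cs137 source at 2 Gy/min, and held 90 min at 37°C. Equal protein was run on 10% SDS-PAGE and immunoblotted for pT199 NPM1 and total NPM1. Band intensity ratio = (compound+6 Gy)/(DMSO+6 Gy).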

[2] = molecular target: Nucleophosmin (Homo sapiens) (UniProt P06748); assay: Inhibition of phosphorylated NPM1 recruitment to chromatic in 6 Gy irradiated human A549 cells assessed as increase in solubility of protein pretreated 30 mins and measured after 90 mins of irradiation at 2.5 to 5 uM by Western blot analysis relative to DMSO control in presence of high NP-40 lysis buffer; type: cell-based
[3] = tested on: Nucleophosmin (Homo sapiens), P06748 [T199N]; assay: Inhibition of phosphorylated NPM1 recruitment to chromatic in 6 Gy irradiated human A549 cells assessed as extraction of pT199NPM1 pretreated 30 mins and measured after 90 mins of irradiation at 25 uM by Western blot analysis in presence of high NP-40 lysis buffer; type: cell-based
[4] = tested on: Nucleophosmin (Homo sapiens), P06748 [T199N]; assay: Inhibition of phosphorylated NPM1 recruitment to chromatic in 6 Gy irradiated human A549 cells assessed as increase in protein solubility as extraction of pT199NPM1 pretreated 30 mins and measured after 90 mins of irradiation at 10 uM by Western blot analysis; type: cell-based
Procedure, shortened: (§3)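 Drug or DMSO at various concentrations was present on A549 cells for 30 min before, during, and 90 min after 0 or 6 Gy. Nuclear proteins were extracted in 420 mM NaCl high salt buffer and blotted for pT199 NPM1. Buffer-soluble pNPM1 in irradiated cells was quantified relative to non-irradiated cells (±SD, N=3). EC50 was taken from the band intensity plot.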

[5] = molecular target: T1, Nucleophosmin (Homo sapiens, UniProt P06748, T199N); assay: Inhibition of phosphorylated NPM1 recruitment to chromatic in 6 Gy irradiated human A549 cells assessed as increase in protein solubility as extraction of pT199NPM1 pretreated 30 mins and measured after 90 mins of irradiation by Western blot analysis; type: cell-based; procedure, shortened: as §3
[6] = tested on: Nucleophosmin (Homo sapiens), P06748 [T199N]; assay: Inhibition of phosphorylated NPM1 recruitment to chromatic in 6 Gy irradiated human A549 cells assessed as extraction of pT199NPM1 pretreated 30 mins and measured after 90 mins of irradiation at 25 uM by Western blot analysis in presence of high RIPA lysis buffer; type: cell-based
[7] = tested on: Nucleophosmin (Homo sapiens), P06748 [T199N]; assay: Inhibition of phosphorylated NPM1 recruitment to chromatic in 6 Gy irradiated human IMR90 cells assessed as extraction of pT199NPM1 pretreated 30 mins and measured after 90 mins of irradiation at 25 uM by Western blot analysis relative to DMSO control in presence of high NP-40 lysis buffer; type: cell-based; details: IMR-90
Procedure, shortened: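 IMR-90 normal lung fibroblasts, grown in DMEM, received 25 μM drug for 30 min, were irradiated, and were incubated 90 min. Total lysate was prepared with NP-40 lysis buffer and analysed by Western blot for pT199 NPM1.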

[8] = tested on: Nucleophosmin (Homo sapiens), P06748 [T199N]; assay: Inhibition of phosphorylated NPM1 recruitment to chromatic in 6 Gy irradiated human A549 cells assessed as extraction of pT199NPM1 pretreated 30 mins and measured after 90 mins of irradiation at 25 uM by Western blot analysis in presence of high salt lysis buffer; type: cell-based
Procedure, shortened: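 A549 cells were dosed with 25 μM drug for 30 min, irradiated, and incubated 90 min. Nuclei were isolated on ice, then extracted in high salt buffer (10 mM HEPES pH 7.2, 420 mM NaCl, 1.5 mM MgCl2, 0.5 mM DTT, 25% glycerol). Extracts were immunoblotted for pT199 NPM1 and total NPM1.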

[9] = tested on: Nucleophosmin (Homo sapiens), P06748 [T199N]; assay: Inhibition of phosphorylated NPM1 recruitment to chromatic in 6 Gy irradiated human A549 cells assessed as extraction of pT199NPM1 pretreated 30 mins and measured after 90 mins of irradiation at 2.5 uM by Western blot analysis relative to DMSO control in presence of high NP-40 lysis buffer; type: cell-based; procedure, shortened: as §2
[10] = molecular target: Nucleophosmin (Homo sapiens) (UniProt P06748); assay: Inhibition of phosphorylated NPM1 recruitment to chromatic in 6 Gy irradiated human A549 cells assessed as increase in solubility of protein pretreated 30 mins and measured after 90 mins of irradiation at 5 uM by Western blot analysis relative to DMSO control in presence of high NP-40 lysis buffer; type: cell-based
[11] = molecular target: T1, Nucleophosmin; assay: (§4) Inhibition of phosphorylated NPM1 recruitment to chromatic in 6 Gy irradiated human A549 cells assessed as extraction of pT199NPM1 pretreated 30 mins and measured after 90 mins of irradiation by Western blot analysis in presence of high NP-40 lysis buffer; type: cell-based
[12] = tested on: NCI-H460; assay: Radiodensitization of 6 Gy irradiated human H460 cells assessed as colony formation pretreated 30 mins followed by irradiated for 90 mins and washed off measured after 10 to 14 days incubation at 5 uM by trypan blue assay; type: functional, cell-based
Procedure, shortened: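 H460 cells, grown in RPMI-1640, were plated in T25 flasks and exposed to 5 μM drug at 37°C for 30 min. They were then irradiated at various radiation doses and incubated 90 min. Drug was washed off with PBS and fresh medium added. Flasks were kept 10–14 days, and colonies were stained with trypan blue and counted.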

[13] = tested on: Nucleophosmin (Homo sapiens), P06748 [T199N]; assay: as §1, with “2.5” for “25”; type: cell-based
[14] = tested on: Nucleophosmin (Homo sapiens), P06748 [T199N]; assay: as §4, with “assessed as increase in protein solubility” for “assessed”, “analysis relative to YTR107” for “analysis”; type: cell-based

Chain of Nucleophosmin (Homo sapiens), P06748 [T199N] (P06748 whole entry T199N): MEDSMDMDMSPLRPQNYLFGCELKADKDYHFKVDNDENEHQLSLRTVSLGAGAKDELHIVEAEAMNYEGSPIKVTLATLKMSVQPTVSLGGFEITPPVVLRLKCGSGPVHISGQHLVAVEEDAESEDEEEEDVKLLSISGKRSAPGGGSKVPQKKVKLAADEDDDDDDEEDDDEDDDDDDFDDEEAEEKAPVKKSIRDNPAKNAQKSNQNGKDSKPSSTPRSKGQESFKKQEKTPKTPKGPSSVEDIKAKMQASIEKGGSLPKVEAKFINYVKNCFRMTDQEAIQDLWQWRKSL
Chain of Nucleophosmin (Homo sapiens) (P06748 whole entry): as the sequence (P06748 whole entry T199N) above, with N199T counted along it
T1 sequence (P06748 whole entry T199N): as the sequence (P06748 whole entry T199N) above

In the case of `Cc1c(C=C2C(=O)NC(=S)NC2=O)c2ccccc2n1Cc1ccccc1`, the Ratio [1] was 1.96.
`Cc1c(C=C2C(=O)NC(=S)NC2=O)c2ccccc2n1Cc1ccccc1C(F)(F)F` was tested, and the Ratio [1] was 1.54.
With `COc1ccc(Cn2c(C)c(C=C3C(=O)NC(=S)NC3=O)c3ccccc32)c(OC)c1` the Ratio [1] was 1.22.
For `COc1cc(Cn2c(C)c(C=C3C(=O)NC(=S)NC3=O)c3ccccc32)cc(OC)c1OC`, the Ratio [1] was 1.97.
Work on `Cc1c(C=C2C(=O)NC(=O)NC2=O)c2ccccc2n1Cc1ccccc1C(F)(F)F` yielded a Ratio [1] of 1.16.
`COC(=O)c1ccc(Cn2c(C)c(C=C3C(=O)NC(=S)NC3=O)c3ccccc32)cc1` was tested, and the Ratio [1] was 1.74.
For `COc1cc(Cn2c(C)c(C=C3C(=O)NC(=O)NC3=O)c3ccccc32)cc(OC)c1`, the Activity [2] was “inactive” and the Ratio [1] was 1.63.
`Cc1c(C=C2C(=O)NC(=O)NC2=O)c2ccccc2n1Cc1ccccc1Br` showed a Ratio [1] of 1.05.
Work on `COc1cc(Cn2c(C)c(C=C3C(=O)NC(=S)NC3=O)c3ccccc32)cc(OC)c1` yielded a Ratio [1] of 1.97.
For `N#Cc1ccc(Cn2cc(C=C3C(=O)NC(=O)NC3=O)c3ccccc32)cc1`, the Activity [3] was “Active”, the Activity [4] was “Active” and the pEC50 [5] was 5.01. The Activity [6] was “Active”, the Activity [7] was “inactive” and the Activity [8] was “Active”. For the same compound, the Ratio [1] was 1.51.
`COc1cc(Cn2c(C)c(C=C3C(=O)NC(=O)NC3=O)c3ccccc32)cc(OC)c1OC` showed a Ratio [1] of 1.16.
With `Cc1c(C=C2C(=O)NC(=O)NC2=O)c2ccccc2n1Cc1ccc(C#N)cc1` the Activity [9] was “inactive”, the Activity [10] was “Active” and the Ratio [1] was 1.58.
For `Cc1c(C=C2C(=O)NC(=O)NC2=O)c2ccccc2n1Cc1ccccc1`, the Ratio [1] was 1.53.
`Cc1c(C=C2C(=O)NC(=O)NC2=O)c2ccccc2n1Cc1ccc(Br)cc1` was tested, and the Ratio [1] was 1.23.
With `Cc1c(C=C2C(=O)NC(=S)NC2=O)c2ccccc2n1Cc1ccc(C#N)cc1` the Ratio [1] was 1.86.
Work on `Cc1c(C=C2C(=O)NC(=S)NC2=O)c2ccccc2n1Cc1ccccc1Br` yielded a Ratio [1] of 1.68.
`Cc1c(C=C2C(=O)NC(=S)NC2=O)c2ccccc2n1Cc1ccc(Br)cc1` was tested, and the pEC50 [11] was 5.60, the Activity [12] was “Active” and the Ratio [13] was 1.78. It also gave a fold change (FC) [14] of 4.
With `COC(=O)c1ccc(Cn2c(C)c(C=C3C(=O)NC(=O)NC3=O)c3ccccc32)cc1` the Ratio [1] was 1.48.
